thrombin 1536 – inhibitors of human thrombin; P00734; alpha-thrombin, Boc-VPR-AMC fluorogenic substrate cleavage; inhibition, % at 5 µM; hit rate 0.26% among 220,000;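 active = inhibition at or above 40%; inactive = inhibition below 40%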;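 note: 0% = enzyme with no compound and 100% = wells without enzyme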
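Test system: human alpha-thrombin protein / Dosing: one concentration per compound, 5 µM, with 0.2% DMSO / Medium: pH 7.5 Tris-saline with Tween 20 / Benchmarks: no-compound enzyme wells and no-enzyme blanks / Read-out basis: percent inhibition of thrombin substrate cleavage / Timing: reaction at room temperature / Measured by: fluorescence, ex 355 nm, em 460 nm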
hK5 inh – kallikrein 5 (human) inhibition; recombinant hK5, fluorogenic AMC substrate cleavage; hit rate 0.59% among 210,000; inhibition, % at 5 µM; AID 873; Q9Y337;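 active = inhibition of 40% or more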;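 note: 0% = enzyme controls without compound and 100% = no-enzyme blanks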
FXIIa inh – blocks human coagulation factor XIIa protease activity; P00748; purified FXIIa, Boc-QGR-AMC fluorogenic substrate, 2 h; inhibition, % at 5 µM; hit rate 0.3% among 220,000; AID 800; in the data active = inhibition above about 40%;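 note: 0% = enzyme with no compound and 100% = blank without enzyme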
Target sequence (P00748 20-372 limits assumed): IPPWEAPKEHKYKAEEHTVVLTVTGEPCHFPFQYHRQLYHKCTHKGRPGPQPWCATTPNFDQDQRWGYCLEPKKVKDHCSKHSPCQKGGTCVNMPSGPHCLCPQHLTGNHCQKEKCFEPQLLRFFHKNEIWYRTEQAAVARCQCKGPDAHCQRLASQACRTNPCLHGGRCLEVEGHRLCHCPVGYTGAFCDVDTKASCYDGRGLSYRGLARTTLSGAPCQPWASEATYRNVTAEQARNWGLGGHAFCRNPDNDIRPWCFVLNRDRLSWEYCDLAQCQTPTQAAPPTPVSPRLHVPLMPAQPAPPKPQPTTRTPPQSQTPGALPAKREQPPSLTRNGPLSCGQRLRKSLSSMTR
Target sequence (P00748 373-615 limits assumed): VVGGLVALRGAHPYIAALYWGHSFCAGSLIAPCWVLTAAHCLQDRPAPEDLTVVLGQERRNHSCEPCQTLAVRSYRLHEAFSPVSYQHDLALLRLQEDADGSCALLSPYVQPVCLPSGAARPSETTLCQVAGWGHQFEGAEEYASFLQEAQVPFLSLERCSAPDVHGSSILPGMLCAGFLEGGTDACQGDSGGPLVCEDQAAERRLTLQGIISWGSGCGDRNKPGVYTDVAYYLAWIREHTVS
Furin inh – inhibitors of human furin; inhibition, % at 20 µM or 30 µM; AID 463115; hit rate 0.061% among 220,000; purified furin, fluorogenic substrate cleavage; P09958; in the data active = inhibition above about 25%
FXIa inh 1536 – factor XIa (human) inhibition. AID 798. purified FXIa, Boc-Glu-Ala-Arg-AMC fluorogenic substrate. hit rate 0.14% among 220,000. P03951. inhibition, % at 5 µM;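 active = inhibition of at least 40%; inactive = inhibition below 40%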;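 note: fluorescence of freed AMC excited at 355 nm; 0% = enzyme without compound and 100% = no enzyme blank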
An asterisk follows results filed as active; / = no result shown. This is a sample that favours compounds with a hit; in the whole collection about 1.1% have one here.

SMILES | thrombin 1536 | hK5 inh | FXIIa inh | Furin inh | FXIa inh 1536
CC12CCC(C(=O)NC(c3ccccc3)c3ccccc3)(OC1=O)C2(C)C (stereo unspecified) | 13 | 37 | 55* | -15 | 12
O=C1NN(c2ccccc2)C(=O)/C1=C\c1cccc(OC(=O)c2cccs2)c1 | 0 | 5 | -1 | 0 | 49*
CC1CN(c2nc3ccccc3nc2C(C#N)C(=O)OC2CCCCC2)CC(C)O1 (stereo unspecified) | 20 | 64* | 1 | -17 | 12
COc1ccc(/C=C/c2cc(C(=O)O)c3ccccc3n2)cc1 | -7 | -4 | -2 | 6 | -5
CCN(CC)C(=O)C(=O)c1cccn1-c1cccc(OC)c1C#N | -2 | / | 9 | -22 | -1
CC(C)(C)n1nc2c(c1NC(=O)c1cc3ccccc3o1)CS(=O)(=O)C2 | -10 | 4 | 12 | -28 | 1
CN(C)CCNC(=O)c1cccc(S(=O)(=O)Nc2ccc(F)cc2)c1 | -12 | -9 | 3 | -11 | -4
Cc1nn(C(C)C(=O)NCCCc2ccccc2)c(=O)c2cc3occc3n12 (stereo unspecified) | -2 | -9 | 16 | -16 | 16
COC(=O)Cc1c(C)nc2nc(-c3ccc(C)cc3)[nH]n2c1=O | 0 | 6 | 40* | -10 | 8
O=C(Cc1ccccc1[N+](=O)[O-])Nc1ccccc1C(=O)N1CCCC1 | 9 | 19 | 85* | -9 | 31
CCCN1CCC(N2CCCC(C(=O)O)C2)CC1 (stereo unspecified) | 45* | 27 | 27 | -2 | 33
Cc1ccc(S(=O)(=O)Nc2ccc3c(c2)c2c(n3S(=O)(=O)c3ccc(C)cc3)CCCC2=O)cc1 | 27 | 68* | 12 | -14 | 14
CC(Nc1nc2ncn(Cc3ccccc3)c2c(=O)[nH]1)C(=O)O (stereo unspecified) | 62* | 17 | 24 | -1 | 11
Cc1cc(NC(=O)CSc2nnc(C3CC3)n2N)c([N+](=O)[O-])cc1C | -8 | 3 | 8 | -9 | 4
CCOC(=O)c1cc(C)sc1/N=C/C1C(=O)CCCC1=O | 1 | -3 | 14 | 37* | 1
COc1ccc(OS(=O)(=O)c2c(C)noc2C)cc1 | -5 | 6 | 2 | -23 | 2
CSCc1nc2scc(-c3ccccc3)c2c(=O)[nH]1 | 41* | 11 | 29 | -14 | 28
O=c1c2cnn(-c3ccccc3)c2nc(-c2ccco2)n1-c1ccccc1 | -9 | -7 | -15 | 0 | -10
O=C(COC(=O)c1cc(=O)[nH]c2ccccc12)Nc1cccc(S(=O)(=O)N2CCOCC2)c1 | 21 | 11 | 19 | -4 | 10
CN(CC(=O)NCc1ccco1)S(=O)(=O)c1ccc2c(c1)c(=O)n(C)c(=O)n2C | -6 | -2 | 2 | -2 | -1
COC(=O)c1ccccc1NC(=O)CC(NCc1ccccc1)C(=O)O (stereo unspecified) | / | / | / | -2 | /
Cc1nc(SCc2ccc(O)c([N+](=O)[O-])c2)n[nH]1 | 6 | 4 | 15 | 31* | 14
CCc1nnc(NC(=O)CN2CCN(c3ccccc3F)CC2)s1 | -6 | -5 | 4 | -33 | -4
C/C(=N\NC(=O)c1ccc([N+](=O)[O-])cc1Cl)c1ccccc1 | -7 | 3 | 6 | -29 | -1
CCOC(=O)CN(c1cccc(C(C)=O)c1)S(C)(=O)=O | 6 | 44* | 20 | -3 | -5
SMILES | thrombin 1536 | hK5 inh | FXIIa inh | Furin inh | FXIa inh 1536
Cc1ccc(OCC(=O)N2CCN(C(=O)CCC3CCCC3)CC2)cc1 | -2 | 18 | 11 | -22 | 5
OCCC1CN(Cc2ccccc2-c2ccco2)CCN1Cc1ccccc1 (stereo unspecified) | -5 | / | 3 | -35 | -2
CCCCOc1ccc(Cc2n[nH]c(=S)n2N)cc1 | -7 | -13 | 9 | -3 | 6
CCOc1cc(/C=N/n2cnnc2)cc(Br)c1O | 2 | 6 | 43* | -6 | 24
CCN(CC)S(=O)(=O)c1ccc(Cl)c(C(=O)Oc2cccc(-c3cnc4ccccc4n3)c2)c1 | 8 | 56* | 13 | -5 | 3
Nc1ccnn1Cc1cccs1 | 22 | 79* | 43* | -12 | 8
CCC(C)[C@@H](NC(=O)OC(C)(C)C)c1nnc(S(=O)(=O)Cc2cccc(C)c2)o1 (stereo partly specified) | 51* | 0 | 17 | -12 | 31
Cc1nccn1CCC(=O)Nc1ccc(Cl)cc1 | 0 | -6 | 6 | -11 | -4
CCOC(=S)SCC(=O)Nc1ncc(C)s1 | 1 | -2 | 14 | -13 | 11
CCCc1nc2c(=O)[nH]c3ccccc3c2o1 | 18 | 44* | 16 | -21 | 5

Screens from PubChem.
